Platelet DG rel – platelet dense granule release activity; human platelet-rich plasma, SFLLRN dense granule ATP release, luminescence; inhibition, %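 (compounds screened at 7.5 µM in platelet-rich plasma)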; 300,000 compounds, 0.22% hits; AID 1663;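 active = mean replicate score, as percent of positive control, at or above 50; inconclusive = mean below 50 but at least one replicate at or above 50; inactive = mean and every replicate below 50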
Myeloid diff MLP – promotes myeloid progenitor differentiation. calls only at 10 µM. ER-HoxA9 myeloid progenitors, lysozyme-GFP differentiation, flow cytometry. 360,000 compounds, 1% hits;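 active = normalized GFP-positive differentiation at or above the plate's own cutoff, the solvent-only control mean plus 3 SD; inconclusive = no clear call, values can overlap the other calls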;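 note: cells exposed to compound for four days before flow analysis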
VLA-4 inh – inhibition in a human VLA-4 binding assay; inhibition, % (about 7 µM as worked out from the volumes in the protocol); AID 2557; VLA-4 expressing cells, ligand binding flow cytometry; P13612; 330,000 compounds, 0.2% hits; in the data active = inhibition above about 50%
SENP1 inh – inhibitors of human SENP1 SUMO protease catalytic domain; inhibition, % at 10 µM; recombinant SENP1 catalytic domain, CyPet-SUMO1-YPet FRET cleavage; 360,000 compounds, 0.21% hits;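 active = inhibition at least 30% at 10 µM, raw YFP signal under a set limit, fluorescence ratio 0.5 to 1.5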
Target sequence (Q9P0U3 419-644 limits assumed): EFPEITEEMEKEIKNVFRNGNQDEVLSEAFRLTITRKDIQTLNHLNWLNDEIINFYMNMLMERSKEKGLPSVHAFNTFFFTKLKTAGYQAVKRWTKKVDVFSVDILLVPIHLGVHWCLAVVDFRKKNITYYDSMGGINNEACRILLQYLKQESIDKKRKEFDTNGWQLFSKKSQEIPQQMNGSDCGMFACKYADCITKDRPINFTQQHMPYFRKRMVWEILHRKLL
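Assay system: hSENP1 catalytic domain, recombinant. Amount: SENP1 enzyme, 20 pM final. Schedule: 50 min reaction, RT, dark. Technique: FRET, CFP and YFP emission. Control set: no-enzyme wells low, DMSO-plus-enzyme wells high control.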
Myeloid diff – promotes myeloid progenitor differentiation. 2,300 compounds, 2% hits. shares compounds with Myeloid diff MLP. ER-HoxA9 myeloid progenitors, GFP/Mac1 double-positive flow. calls only;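 active = share of green or green-and-red cells above 9 and 9% in run 1 or 4 and 3% in run 2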
GFP autofluor – compound fluorescence in myeloid differentiation counter-screen; shares compounds with Myeloid diff MLP; ER-HoxA9 myeloid progenitors, no estrogen, GFP autofluorescence flow cytometry; vehicle wells 0%, positive control 100%; fluorescence response, % (test concentration not listed); 2,300 compounds, 7.4% hits;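 active = over 5% cells positive for green fluorescent reporter, or over 2% positive for both it and APC stain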
Calls only; - = inactive; ? = inconclusive; . = no result given; + = active, no number. Hits are enriched below; roughly 1.5% of the tested compounds scored in any of these assays.

SMILES	Platelet DG rel	Myeloid diff MLP	VLA-4 inh	SENP1 inh	Myeloid diff	GFP autofluor
S=C(c1cn(Cc2ccccc2)c2ccccc12)N1CCOCC1	-	-	-	-	.	.
CC(=O)N1CN(C2CCCC2)Cc2c1sc1c2CCCC1	-	-	-	-	-	-
O=C(NCCN1CCc2ccccc2C1)C1CCN(S(=O)(=O)N2CCCCC2)CC1	-	-	-	-	-	-
CCOC(=O)[C@H]1[C@H]2COc3ccc(OC)cc3[C@@H]2N2C(=O)c3cc(OC)c(OC)cc3NC(=O)[C@@]12C	.	-	.	-	.	.
CC1=NN(C(C#N)c2ccc(F)cc2)C(C)(C)C1 (stereo not given)	-	+	-	-	-	-
CCCNC(=O)N[C@H]1CC[C@@H](CCn2cc(-c3cccc(F)c3)nn2)O[C@@H]1CO	.	+	.	-	-	-
Cc1cc(/C=C2\SC(=S)N(C)C2=O)c(C)n1-c1cccc(O)c1	-	+	-	-	-	-
COc1cc2c(cc1OC)C(c1ccccc1)NC(C)(C)C2 (stereo not given)	-	-	-	-	.	.
CN1CCN(NC(=O)c2cc(-c3cccc(Cl)c3)nc3ccccc23)CC1	-	-	-	-	.	.
N#CCCN(C(=O)COc1ccc(C#N)cc1)c1ccc(F)cc1	-	-	-	-	-	-
Cc1ccc(C)c(OCC(=O)Nc2ccccc2C(=O)NC2CC2)c1	-	-	-	-	.	.
O=C(CCn1cccn1)Nc1ccc2c(c1)OCO2	-	-	-	-	.	.
O=C(Nc1ccc2c(c1)OCO2)c1ccc2c(c1)S(=O)(=O)c1ccccc1C2=O	-	-	-	-	.	.
CCOc1ccccc1-n1c(SCC(N)=O)nnc1-c1ccccc1	-	-	-	-	-	-
Cc1ccn2c(NC3CCCC3)c(-c3ccncc3)nc2c1	-	-	-	-	.	.
Cc1ccc(C)c(/C(O)=C2\C(=O)C(=O)N(CCCn3ccnc3)C2c2ccncc2)c1 (stereo not given)	-	+	-	-	-	-
COC(=O)N1CCCCC1c1cc(C(=O)Nc2ccccc2Cl)no1 (stereo not given)	.	-	.	-	.	.
CCOc1ccccc1CSc1nc2ccccc2[nH]1	-	-	-	-	-	-
O=S(=O)(Nc1ccccc1F)c1cccc(NC(=S)NCCN2CCOCC2)c1	.	-	-	-	.	.
CC(C)n1nnnc1SCC(=O)N1N=C(c2cccs2)CC1c1cccs1 (stereo not given)	.	-	-	-	.	.
Cc1ccc2c(c1)CCCN2C(=O)c1ccc2c(c1)OCO2	-	-	-	-	-	-
OC(CNCCCN1CCCCC1)COc1ccccc1 (stereo not given)	-	+	-	-	-	-
Cc1ccc(SCc2cc(=O)n3ccsc3n2)c(C)c1	-	.	-	.	.	.
CCOC(=O)c1cnc(SCc2nc(N)nc(Nc3ccc(C)cc3)n2)nc1N	-	-	-	-	-	-
Fc1ccc(Nc2cccc3nccnc23)cc1	-	-	-	-	.	.
SMILES	Platelet DG rel	Myeloid diff MLP	VLA-4 inh	SENP1 inh	Myeloid diff	GFP autofluor
CC1(C(=O)NS(=O)(=O)c2cccc(Cl)c2)CCN1C(=O)Cc1ccsc1 (stereo not given)	.	-	.	-	.	.
CCCCn1nc(NC(=O)CCC)c2cc3cc(OC)ccc3nc21	-	-	-	-	-	-
Fc1ccc(/C=C/c2nnc(-c3cccs3)o2)cc1	-	-	-	-	.	.
C(=C\c1ccco1)/C1=NN(c2ccccc2)C(c2ccco2)C1 (stereo not given)	-	+	-	-	-	-
COc1cccc(N=C2SC(C(=O)Nc3ccccc3F)CC(=O)N2C)c1 (stereo not given)	-	-	-	-	.	.
CC(=O)Nc1c(O)nc(SCC(=O)Nc2nnc(SCc3ccccc3)s2)[nH]c1=O	-	-	-	-	.	.
S=C(c1cn(Cc2ccc(Br)cc2)c2ccccc12)N1CCOCC1	-	-	-	-	-	-
Cn1cc(-c2cccc(Cl)c2)cc(C#N)c1=O	-	-	-	-	.	.
CCCCOC(=O)C1=C(C)NC(=O)NC1c1cccc([N+](=O)[O-])c1 (stereo not given)	-	-	-	-	.	.
CC(=O)N/N=C/c1cc(C(C)(C)C)cc(/C=N/NC(C)=O)c1O	-	+	-	-	-	-

Source: PubChem BioAssay (several laboratories)
